Calls of active or inactive are those of the source. No cut-off for these calls is given here.
Tests used:
[1] = biological target: T1, Orexin/Hypocretin receptor type 1 (Homo sapiens) (UniProt O43613); test: Antagonist activity at OX1 receptor expressed in CHO cells assessed as inhibition of orexin-A-induced calcium mobilization by FlexStation assay; format: functional, cell-based
T1 sequence (whole entry): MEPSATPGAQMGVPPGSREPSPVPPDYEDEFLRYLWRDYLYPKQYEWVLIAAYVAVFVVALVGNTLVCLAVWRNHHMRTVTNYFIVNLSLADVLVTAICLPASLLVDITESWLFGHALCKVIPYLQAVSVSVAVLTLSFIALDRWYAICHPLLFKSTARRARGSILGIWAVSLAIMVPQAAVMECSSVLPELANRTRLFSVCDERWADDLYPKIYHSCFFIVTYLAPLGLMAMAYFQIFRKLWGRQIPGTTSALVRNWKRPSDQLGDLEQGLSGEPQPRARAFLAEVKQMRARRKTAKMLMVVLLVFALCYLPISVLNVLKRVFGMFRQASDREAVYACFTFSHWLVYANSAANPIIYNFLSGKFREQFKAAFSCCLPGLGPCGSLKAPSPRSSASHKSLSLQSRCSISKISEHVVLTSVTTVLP
Summary of the method: (§1)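 Cells stably expressing OX1 or OX2 receptor, dye-loaded 1 h. EC50s came from a three-parameter logistic fit. Ke = [L]/(DR−1), DR = A'/A. Duplicates; ≥3 (OX1) or ≥2 (OX2) independent experiments.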

[2] = biological target: T2, Orexin receptor type 2 (Homo sapiens) (UniProt O43614); test: Antagonist activity at OX2 receptor expressed in CHO cells assessed as inhibition of orexin-A-induced calcium mobilization by FlexStation assay; format: functional, cell-based; summary of the method: as §1
T2 sequence (whole entry): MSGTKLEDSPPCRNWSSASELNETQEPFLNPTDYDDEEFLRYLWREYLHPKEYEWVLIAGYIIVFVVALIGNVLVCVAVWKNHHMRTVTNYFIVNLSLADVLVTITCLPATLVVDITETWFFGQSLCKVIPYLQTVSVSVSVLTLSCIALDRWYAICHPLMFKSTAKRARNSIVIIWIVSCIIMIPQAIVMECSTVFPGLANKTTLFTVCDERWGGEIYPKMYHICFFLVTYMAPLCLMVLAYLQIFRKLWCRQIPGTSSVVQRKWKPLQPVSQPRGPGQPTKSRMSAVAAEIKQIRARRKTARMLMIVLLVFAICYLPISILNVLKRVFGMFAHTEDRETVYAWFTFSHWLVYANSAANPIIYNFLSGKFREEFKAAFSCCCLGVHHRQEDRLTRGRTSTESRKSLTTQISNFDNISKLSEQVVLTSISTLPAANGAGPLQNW

[3] = Selectivity ratio of Ke for OX2 receptor to Ke for OX1 receptor
[4] = biological target: T1, Orexin/Hypocretin receptor type 1 (Homo sapiens); test: Agonist activity at OX1 receptor expressed in CHO cells at 10 uM by FlexStation assay; format: functional, cell-based
Summary of the method: (§2)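 Separate cell lines stably expressing OX1 or OX2 receptor were loaded with calcium-sensitive dye for 1 h. Compounds were tested alone at 10 µM for intrinsic agonist activity, read as a rise in fluorescence (intracellular calcium) on the FlexStation.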

[5] = biological target: T2, Orexin receptor type 2 (Homo sapiens); test: Agonist activity at OX2 receptor expressed in CHO cells at 10 uM by FlexStation assay; format: functional, cell-based; summary of the method: as §2

| Compound | Ke [1] [nM] | Ke [2] [nM] | Ratio Ke [3] | Activity [4] | Activity [5] |
| --- | --- | --- | --- | --- | --- |
| COc1ccc(NC(=O)Nc2ccnc3c(F)cccc23)cc1OC | 965 | > 10000 | > 10 | inactive | inactive |
| CN(C)c1ccc(CC(=O)Nc2ccnc3c(F)cccc23)cc1 | > 10000 | > 10000 | – | inactive | inactive |
| O=C(Nc1ccc2c(c1)OCO2)Nc1ccnc2c(F)cccc12 | 13.4 | 1620 | – | inactive | inactive |
| Cc1nc2ccc(NC(=O)Nc3ccnc4cccnc34)cc2o1 | 45 | 1190 | 50 | inactive | inactive |

From ChEMBL document CHEMBL1770060, “Diaryl urea analogues of SB-334867 as orexin-1 receptor antagonists” (Bioorg Med Chem Lett, 2011)
